From ChEMBL document CHEMBL3098086, “Synthesis and biological evaluation of α-triazolyl chalcones as a new type of potential antimicrobial agents and their interaction with calf thymus DNA and human serum albumin” (Eur J Med Chem, 2014)
Converted amounts (≈) assume the structure as drawn. The source made the active and inactive calls. No cut-off for these calls is given here.

Key:
Candida = experiment: Antifungal activity against Candida mycoderma ATCC 96918 after 24 hrs by micro broth dilution method; format: functional; conditions: ATCC 96918, 24 h
In short: (§1)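 Fungi: C. albicans ATCC 76615 and C. mycoderma ATCC 96918. MICs by two-fold broth microdilution in 96-well plates per NCCLS. Fluconazole served as positive control.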

Candida albicans = experiment: Antifungal activity against Candida albicans ATCC 76615 after 24 hrs by micro broth dilution method; format: functional; conditions: ATCC 76615, 24 h; in short: as §1
Bacillus = experiment: Antibacterial activity against Bacillus proteus ATCC 13315 after 24 hrs by twofold serial dilution method; format: functional; conditions: ATCC 13315, 24 h
In short: (§2)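 Bacterial strains: S. aureus ATCC 25923, B. subtilis ATCC 21216, M. luteus ATCC 4698, E. coli JM109, P. aeruginosa ATCC 27853, B. proteus ATCC 13315. MICs by two-fold broth microdilution in 96-well plates per NCCLS. Chloromycin and Norfloxacin served as positive controls.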

Pseudomonas aeruginosa = experiment: Antibacterial activity against Pseudomonas aeruginosa ATCC 27853 after 24 hrs by twofold serial dilution method; format: functional; conditions: ATCC 27853, 24 h; in short: as §2
Escherichia coli = experiment: Antibacterial activity against Escherichia coli JM109 after 24 hrs by twofold serial dilution method; format: functional; conditions: JM109, 24 h; in short: as §2
Salmonella typhi = experiment: Antibacterial activity against Bacillus typhi after 24 hrs by twofold serial dilution method; format: functional, Salmonella enterica subsp. enterica serovar Typhi; conditions: Salmonella enterica
In short: (§3)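 Two-fold broth microdilution per NCCLS recommendations. The MIC was read as the minimum inhibitory concentration. Chloromycin and Norfloxacin served as positive controls. Strains were Bacillus typhi (Gram-negative panel) and methicillin-resistant S. aureus N315.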

Micrococcus luteus = experiment: Antibacterial activity against Micrococcus luteus ATCC 4698 after 24 hrs by twofold serial dilution method; format: functional; conditions: ATCC 4698, 24 h; in short: as §2
Bacillus subtilis = experiment: Antibacterial activity against Bacillus subtilis ATCC 21216 after 24 hrs by twofold serial dilution method; format: functional; conditions: ATCC 21216, 24 h; in short: as §2
Staphylococcus aureus [1] = experiment: Antibacterial activity against Staphylococcus aureus ATCC 25923 after 24 hrs by twofold serial dilution method; format: functional; conditions: ATCC 25923, 24 h; in short: as §2
Staphylococcus aureus [2] = experiment: Antibacterial activity against methicillin-resistant staphylococcus aureus N315 after 24 hrs by twofold serial dilution method; format: functional; conditions: N315, 24 h; in short: as §3
Albumin [3] = target: T1, Albumin (Homo sapiens, UniProt P02768); experiment: Ratio of binding affinity to human serum albumin in presence of Zn2+ to binding affinity to human serum albumin absence of Zn2+; format: ADME; conditions: isolated protein
T1 sequence (P02768 whole entry): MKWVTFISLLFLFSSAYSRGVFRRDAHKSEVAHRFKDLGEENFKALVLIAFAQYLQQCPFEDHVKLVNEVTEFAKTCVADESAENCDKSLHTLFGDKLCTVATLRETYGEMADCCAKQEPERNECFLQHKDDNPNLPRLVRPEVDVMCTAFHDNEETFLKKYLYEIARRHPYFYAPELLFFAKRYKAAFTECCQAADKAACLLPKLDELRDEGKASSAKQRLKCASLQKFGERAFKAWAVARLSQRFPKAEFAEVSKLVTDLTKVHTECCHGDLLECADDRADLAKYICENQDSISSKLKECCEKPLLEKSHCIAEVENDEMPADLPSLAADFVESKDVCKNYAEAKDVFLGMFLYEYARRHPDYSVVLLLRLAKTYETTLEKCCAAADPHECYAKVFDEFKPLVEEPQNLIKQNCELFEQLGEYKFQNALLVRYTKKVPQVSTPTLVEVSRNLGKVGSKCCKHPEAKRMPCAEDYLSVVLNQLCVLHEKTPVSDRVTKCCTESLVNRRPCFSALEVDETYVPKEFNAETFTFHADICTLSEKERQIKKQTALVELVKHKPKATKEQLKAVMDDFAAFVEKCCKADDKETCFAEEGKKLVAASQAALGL

Albumin [4] = target: T1, Albumin; experiment: Ratio of binding affinity to human serum albumin in presence of Ni2+ to binding affinity to human serum albumin absence of Ni2+; format: ADME; conditions: isolated protein
Albumin [5] = target: T1, Albumin; experiment: Ratio of binding affinity to human serum albumin in presence of Pb2+ to binding affinity to human serum albumin absence of Pb2+; format: ADME; conditions: isolated protein
Albumin [6] = target: T1, Albumin; experiment: Ratio of binding affinity to human serum albumin in presence of Mg2+ to binding affinity to human serum albumin absence of Mg2+; format: ADME; conditions: isolated protein
Albumin [7] = target: T1, Albumin; experiment: Ratio of binding affinity to human serum albumin in presence of K+ to binding affinity to human serum albumin absence of K+; format: ADME; conditions: isolated protein
Albumin [8] = target: T1, Albumin; experiment: Ratio of binding affinity to human serum albumin in presence of Fe3+ to binding affinity to human serum albumin absence of Fe3+; format: ADME; conditions: isolated protein
Albumin [9] = target: T1, Albumin; experiment: Ratio of binding affinity to human serum albumin in presence of Ca2+ to binding affinity to human serum albumin absence of Ca2+; format: ADME; conditions: isolated protein
Albumin [10] = target: T1, Albumin; experiment: Ratio of binding affinity to human serum albumin in presence of Cu2+ to binding affinity to human serum albumin absence of Cu2+; format: ADME; conditions: isolated protein
Albumin [11] = target: T1, Albumin; experiment: Binding affinity to human serum albumin at pH 7.4 at 310 K by fluorescence quenching analysis; format: ADME; conditions: isolated protein
In short: (§4)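 Intrinsic HSA Trp fluorescence was quenched by compound titration at pH 7.4 and at 286, 298 or 310 K. Excitation was 295 nm, emission scanned 300–450 nm, both slits 2.5 nm, 1.0 cm quartz cells. Data were fitted by Stern–Volmer analysis to give KSV. Kq was calculated assuming an HSA fluorescence lifetime of 6.4 × 10^-9 s.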

Albumin [12] = target: T1, Albumin; experiment: Binding affinity to human serum albumin at pH 7.4 at 286 K by fluorescence quenching analysis; format: ADME; conditions: isolated protein; in short: as §4
Albumin [13] = target: T1, Albumin; experiment: Binding affinity to human serum albumin at pH 7.4 at 298 K by fluorescence quenching analysis; format: ADME; conditions: isolated protein; in short: as §4
DNA [14] = experiment: Binding affinity to calf thymus DNA by UV-vis absorption spectra analysis; format: nucleic-acid assay; conditions: Bos taurus
DNA [15] = experiment: Displacement of neutral red from calf thymus DNA by UV-vis absorption spectra analysis; format: nucleic-acid assay; conditions: Bos taurus

SMILES | MIC (Candida) [µg/mL] | MIC (Candida albicans) [µg/mL] | MIC (Bacillus) [µg/mL] | MIC (Pseudomonas aeruginosa) [µg/mL] | MIC (Escherichia coli) [µg/mL] | MIC (Salmonella typhi) [µg/mL] | MIC (Micrococcus luteus) [µg/mL] | MIC (Bacillus subtilis) [µg/mL] | MIC (Staphylococcus aureus [1]) [µg/mL] | MIC (Staphylococcus aureus [2]) [µg/mL] | further results
O=C(/C(=C/c1ccccc1)n1cncn1)c1ccc(N2CCCCC2)cc1N1CCCCC1 | 16 (≈ 36.2 µM) | 16 (≈ 36.2 µM) | 64 (≈ 145 µM) | 128 (≈ 290 µM) | 64 (≈ 145 µM) | 32 (≈ 72.5 µM) | 64 (≈ 145 µM) | 32 (≈ 72.5 µM) | 16 (≈ 36.2 µM) | 32 (≈ 72.5 µM) | –
O=C(/C(=C/c1ccccc1)n1cncn1)c1ccc(F)cc1N1CCOCC1 | 32 (≈ 84.6 µM) | 128 (≈ 338 µM) | 32 (≈ 84.6 µM) | 64 (≈ 169 µM) | 16 (≈ 42.3 µM) | 32 (≈ 84.6 µM) | 64 (≈ 169 µM) | 32 (≈ 84.6 µM) | 32 (≈ 84.6 µM) | 128 (≈ 338 µM) | –
O=C(/C(=C/c1ccccc1)n1cncn1)c1ccc(F)cc1F | 64 (≈ 206 µM) | 128 (≈ 411 µM) | 64 (≈ 206 µM) | 128 (≈ 411 µM) | 32 (≈ 103 µM) | 32 (≈ 103 µM) | 64 (≈ 206 µM) | 64 (≈ 206 µM) | 32 (≈ 103 µM) | 64 (≈ 206 µM) | –
O=C(/C(=C/c1ccccc1)n1cncn1)c1ccc(N2CCOCC2)cc1N1CCOCC1 | 64 (≈ 144 µM) | 128 (≈ 287 µM) | 64 (≈ 144 µM) | 128 (≈ 287 µM) | 32 (≈ 71.8 µM) | 32 (≈ 71.8 µM) | 64 (≈ 144 µM) | 64 (≈ 144 µM) | 32 (≈ 71.8 µM) | 64 (≈ 144 µM) | –
CCn1cc(C(=O)O)c(=O)c2cc(F)c(N3CCNCC3)cc21 [NORFLOXACIN] | – | – | 8 (≈ 25.1 µM) | 16 (≈ 50.1 µM) | 16 (≈ 50.1 µM) | 4 (≈ 12.5 µM) | 2 (≈ 6.26 µM) | 1 (≈ 3.13 µM) | 0.5 (≈ 1.57 µM) | 8 (≈ 25.1 µM) | –
OC(Cn1cncn1)(Cn1cncn1)c1ccc(F)cc1F [FLUCONAZOLE] | 4 (≈ 13.1 µM) | 1 (≈ 3.27 µM) | – | – | – | – | – | – | – | – | –
O=C(/C(=C/c1ccccc1)n1cncn1)c1ccc(F)cc1N1CCCCC1 | 8 (≈ 21.3 µM) | 16 (≈ 42.5 µM) | 8 (≈ 21.3 µM) | 16 (≈ 42.5 µM) | 16 (≈ 42.5 µM) | 8 (≈ 21.3 µM) | 4 (≈ 10.6 µM) | 8 (≈ 21.3 µM) | 16 (≈ 42.5 µM) | 4 (≈ 10.6 µM) | Ratio (Albumin [3]): 0.918; Ratio (Albumin [4]): 0.835; Ratio (Albumin [5]): 0.819; Ratio (Albumin [6]): 1.068; Ratio (Albumin [7]): 1.324; Ratio (Albumin [8]): 1.151; Ratio (Albumin [9]): 0.887; Ratio (Albumin [10]): 0.959; KSV (Albumin [11]): 5.84 ×10⁴ L/mol; KSV (Albumin [12]): 7.59 ×10⁴ L/mol; KSV (Albumin [13]): 6.72 ×10⁴ L/mol; Activity (DNA [14]): Dose-dependent effect; K (DNA [14]): 1.22 ×10⁴ L/mol; Activity (DNA [15]): Active
O=C(/C(=C/c1ccccc1)n1cncn1)c1ccc(F)cc1N1CCCC1 | 256 (≈ 706 µM) | 32 (≈ 88.3 µM) | 16 (≈ 44.1 µM) | 16 (≈ 44.1 µM) | 8 (≈ 22.1 µM) | 4 (≈ 11 µM) | 16 (≈ 44.1 µM) | 8 (≈ 22.1 µM) | 16 (≈ 44.1 µM) | 16 (≈ 44.1 µM) | –
O=C(/C(=C/c1ccccc1)n1cncn1)c1ccc(N2CCCC2)cc1N1CCCC1 | 4 (≈ 9.67 µM) | 8 (≈ 19.3 µM) | 32 (≈ 77.4 µM) | 32 (≈ 77.4 µM) | 32 (≈ 77.4 µM) | 8 (≈ 19.3 µM) | 16 (≈ 38.7 µM) | 16 (≈ 38.7 µM) | 32 (≈ 77.4 µM) | 16 (≈ 38.7 µM) | –
